What all share (format): functional
The subject of test [1] is Tetranychus cinnabarinus. In words: Acaricidal activity against adult Tetranychus cinnabarinus (carmine spider mite) in sieva bean plants assessed as mortality at 200 mg/kg treated for 3 secs measured after 2 days. The conditions noted are these: 48 h.
Test [2] deals with Culex pipiens pallens. The test is described as follows: Insecticidal activity against fourth-instar larval stage of Culex pipiens pallens (mosquito) assessed as mortality at 0.25 mg/kg at 25 +/-1 degC after 2 days. The conditions noted are these: 48 h. Summed up: (§1)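 Test solutions were prepared by adding 1 mL of each concentrated dilution to 99 mL water. Bioassays were run at 25 ± 1 °C on laboratory-reared insects.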

In test [3] the test system is Mythimna separata. In words: Insecticidal activity against fourth-instar larval stage of Mythimna separata (Oriental armyworm) in compound pretreated corn leaves assessed as mortality at 10 mg/kg at 25 +/-1 degC measured after 2 days.
Test [4] concerns Culex pipiens pallens. In words: Insecticidal activity against fourth-instar larval stage of Culex pipiens pallens (mosquito) assessed as mortality at 0.50 mg/kg at 25 +/-1 degC after 2 days. Particulars: 48 h. In short, it runs like this:
as §1

Test [5] concerns Mythimna separata. The test is described as follows: Insecticidal activity against fourth-instar larval stage of Mythimna separata (Oriental armyworm) in compound pretreated corn leaves assessed as mortality at 20 mg/kg at 25 +/-1 degC measured after 2 days.
Test [6] deals with Mythimna separata. The test is described as follows: Insecticidal activity against fourth-instar larval stage of Mythimna separata (Oriental armyworm) in compound pretreated corn leaves assessed as mortality at 5 mg/kg at 25 +/-1 degC measured after 2 days.
In test [7] the test system is Culex pipiens pallens. The test is described as follows: Insecticidal activity against fourth-instar larval stage of Culex pipiens pallens (mosquito) assessed as mortality at 0.10 mg/kg at 25 +/-1 degC after 2 days. The conditions noted are these: 48 h. Summed up:
as §1

In test [8] the test system is Tetranychus cinnabarinus. The test is described as follows: Acaricidal activity against adult Tetranychus cinnabarinus (carmine spider mite) in sieva bean plants assessed as mortality at 50 mg/kg treated for 3 secs measured after 2 days. Particulars: 48 h.
The test system of test [9] is Tetranychus cinnabarinus. In words: Acaricidal activity against adult Tetranychus cinnabarinus (carmine spider mite) in sieva bean plants assessed as mortality at 100 mg/kg treated for 3 secs measured after 2 days. The conditions noted are these: 48 h.

As to `N#Cc1c(Br)c(C(F)(F)F)n(COC(=O)c2ccccc2N)c1-c1ccc(Cl)cc1`, in test [1], the mortality (usually the share of the test organisms that died) at 200 mg/kg was found to be 0%. For the same compound, in test [2], the mortality at 0.25 mg/kg is 100%. Moreover, the mortality at 10 mg/kg in test [3] turned out to be 0%. The mortality at 0.5 mg/kg in [4] came to 100%. Also, in [5], the mortality at 20 mg/kg came out at 10%. Besides, the mortality at 5 mg/kg in test [6] was 0%. Further, the mortality at 0.1 mg/kg in test [7] stood at 100%.
For the compound `N#Cc1c(Br)c(C(F)(F)F)n(COC(=O)c2ccccc2Cl)c1-c1ccc(Cl)cc1`, the mortality at 200 mg/kg in test [1] is 99%. For the same compound, the mortality at 0.25 mg/kg in test [2] amounted to 100%. The mortality at 50 mg/kg in [8] worked out at 93%. The mortality at 10 mg/kg in test [3] amounted to 35%. Besides, the mortality at 0.5 mg/kg in test [4] came to 100%. Further, the mortality at 20 mg/kg in [5] amounted to 100%. In test [6], the mortality at 5 mg/kg worked out at 0%. For the same compound, the mortality at 0.1 mg/kg in test [7] came out at 100%. Moreover, the mortality at 100 mg/kg in [9] is 95%.
Turning to `N#Cc1c(Br)c(C(F)(F)F)n(COC(=O)c2cc([N+](=O)[O-])cc([N+](=O)[O-])c2)c1-c1ccc(Cl)cc1`, the mortality at 200 mg/kg in test [1] stood at 0%. Besides, the mortality at 0.25 mg/kg in test [2] was 100%. For the same compound, in test [3], the mortality at 10 mg/kg amounted to 0%. Also, the mortality at 0.5 mg/kg in test [4] turned out to be 100%. Besides, the mortality at 20 mg/kg in test [5] was found to be 100%. Also, the mortality at 5 mg/kg in test [6] was 0%. The mortality at 0.1 mg/kg in test [7] came to 100%.
Regarding `N#Cc1c(Br)c(C(F)(F)F)n(COC=O)c1-c1ccc(Cl)cc1`, the mortality at 200 mg/kg in [1] was found to be 100%. Besides, the mortality at 0.25 mg/kg in test [2] was 100%. In addition, the mortality at 50 mg/kg in [8] stood at 82%. The mortality at 10 mg/kg in test [3] was 100%. Besides, the mortality at 0.5 mg/kg in test [4] came out at 100%. For the same compound, the mortality at 20 mg/kg in test [5] is 100%. The mortality at 5 mg/kg in test [6] turned out to be 0%. Besides, in [7], the mortality at 0.1 mg/kg came out at 50%. Also, the mortality at 100 mg/kg in test [9] came out at 89%.
Take `CC(Oc1ccc(C(C)(C)C)cc1)C(=O)OCn1c(-c2ccc(Cl)cc2)c(C#N)c(Br)c1C(F)(F)F` (stereo unspecified): the mortality at 200 mg/kg in test [1] was determined as 100%. Also, the mortality at 0.25 mg/kg in test [2] was 100%. Also, in [8], the mortality at 50 mg/kg turned out to be 94%. Besides, in [3], the mortality at 10 mg/kg came out at 30%. The mortality at 0.5 mg/kg in [4] came out at 100%. Also, the mortality at 20 mg/kg in test [5] was 80%. In test [6], the mortality at 5 mg/kg worked out at 0%. For the same compound, in test [7], the mortality at 0.1 mg/kg was 100%. Also, in [9], the mortality at 100 mg/kg is 96%.
With `N#Cc1c(Br)c(C(F)(F)F)n(COC(=O)c2ccc(N)cc2)c1-c1ccc(Cl)cc1`, in test [1], the mortality at 200 mg/kg came out at 0%. For the same compound, in test [2], the mortality at 0.25 mg/kg was determined as 10%. In test [3], the mortality at 10 mg/kg turned out to be 0%. For the same compound, in test [4], the mortality at 0.5 mg/kg is 100%. Also, the mortality at 20 mg/kg in test [5] was determined as 40%. The mortality at 5 mg/kg in [6] came out at 0%. Moreover, in test [7], the mortality at 0.1 mg/kg was determined as 10%.
As to `CC(=O)OCn1c(-c2ccc(Cl)cc2)c(C#N)c(Br)c1C(F)(F)F`, the mortality at 200 mg/kg in test [1] came to 0%. In test [2], the mortality at 0.25 mg/kg was found to be 100%. Also, the mortality at 10 mg/kg in [3] is 90%. In test [4], the mortality at 0.5 mg/kg came out at 100%. Besides, the mortality at 20 mg/kg in test [5] was found to be 100%. The mortality at 5 mg/kg in [6] is 0%. The mortality at 0.1 mg/kg in [7] is 100%.
Turning to `COc1ccc(C(=O)OCn2c(-c3ccc(Cl)cc3)c(C#N)c(Br)c2C(F)(F)F)cc1`, in test [1], the mortality at 200 mg/kg was 0%. The mortality at 0.25 mg/kg in test [2] came to 30%. The mortality at 10 mg/kg in test [3] turned out to be 90%. Also, the mortality at 0.5 mg/kg in test [4] amounted to 70%. For the same compound, the mortality at 20 mg/kg in test [5] stood at 100%. Moreover, in [6], the mortality at 5 mg/kg worked out at 0%. Also, the mortality at 0.1 mg/kg in [7] was determined as 20%.
As to `N#Cc1c(Br)c(C(F)(F)F)n(COC(=O)c2ccccc2[N+](=O)[O-])c1-c1ccc(Cl)cc1`, the mortality at 200 mg/kg in test [1] worked out at 0%. Further, the mortality at 0.25 mg/kg in test [2] amounted to 20%. Further, the mortality at 10 mg/kg in test [3] stood at 100%. In addition, the mortality at 0.5 mg/kg in test [4] was 100%. For the same compound, the mortality at 20 mg/kg in test [5] amounted to 100%. In [6], the mortality at 5 mg/kg is 20%. In test [7], the mortality at 0.1 mg/kg amounted to 10%.
As to `CC(Oc1cccc([N+](=O)[O-])c1)C(=O)OCn1c(-c2ccc(Cl)cc2)c(C#N)c(Br)c1C(F)(F)F` (stereo unspecified), the mortality at 200 mg/kg in test [1] worked out at 0%. For the same compound, the mortality at 0.25 mg/kg in test [2] was found to be 100%. In addition, the mortality at 10 mg/kg in test [3] is 85%. The mortality at 0.5 mg/kg in test [4] turned out to be 100%. Also, the mortality at 20 mg/kg in [5] turned out to be 100%. For the same compound, in [6], the mortality at 5 mg/kg turned out to be 0%. Besides, the mortality at 0.1 mg/kg in [7] was 90%.

(Values after ChEMBL document CHEMBL3046492, “Synthesis, insecticidal, and acaricidal activities of novel 2-aryl-pyrrole derivatives containing ester groups” (2008).)
